# Published values collected from several papers.
# Each line is one published result; the experiments were not run side by side.
SMILES,organism,test,system,conditions,measurement,result
C#CCON=C1C=CC(=C(C#N)c2ccccc2)C=C1,Pichia kudriavzevii,"microbial killing, broth dilution",ATCC14243,48 h,MFC,64 µg/mL
O=C(Nc1ccc(Cl)cc1)c1ccc(COC(Cn2ccnc2)c2ccc(Cl)cc2Cl)cc1 (centres unmarked),Pichia kudriavzevii,"microbial growth, broth dilution",,,MIC80,0.125 µg/mL
OC(Cn1cncn1)(Cn1cncn1)c1ccc(F)cc1F,Pichia kudriavzevii,"microbial growth, broth dilution",ATCC6258,48 h,MIC,0.7 µg/mL
Cc1nnc(-c2ccc3ccn(CC(=O)Nc4ccccc4Cl)c3c2)o1,Plasmodium knowlesi,"parasite growth, SYBR Green",,"30 h, blood stage",EC50,0.431 µM
C=CC(=O)ON=C1C=CC(=C(C#N)c2ccccc2)C=C1,Pichia kudriavzevii,"microbial killing, broth dilution",ATCC14243,48 h,MFC,16 µg/mL
CC1=C(Cn2cc(CN3CCN(C(=O)OC(C)(C)C)CC3)nn2)C(=O)c2ccccc2C1=O,Schistosoma mansoni,parasite growth,,"72 h, larva",IC50,1.5 µM
Cc1ccc(NC(=O)c2ccc(COC(Cn3ccnc3)c3ccc(Cl)cc3Cl)cc2)cc1 (centres unmarked),Pichia kudriavzevii,"microbial growth, broth dilution",,,MIC80,0.125 µg/mL
CC(C)c1ccc(/C=C2\N=C(SCC(=O)O)N(c3ccccc3)C2=O)cc1,Fusarium solani,"microbial growth, broth dilution",,,MIC,12 µg/mL
CC1=C(Cn2cnc([N+](=O)[O-])n2)C(=O)c2ccccc2C1=O,Schistosoma mansoni,parasite growth,,"72 h, larva",IC50,0.86 µM
CC(=O)ON=C1C=CC(=C(C#N)c2ccccc2)C=C1,Pichia kudriavzevii,"microbial killing, broth dilution",ATCC14243,48 h,MFC,16 µg/mL
CC1=C(Cn2cc([Si](C)(C)C)nn2)C(=O)c2ccccc2C1=O,Schistosoma mansoni,parasite growth,,"72 h, larva",IC50,1.57 µM
N#CC(=C1C=CC(=NOC(=O)OCc2ccccc2)C=C1)c1ccccc1,Pichia kudriavzevii,"microbial killing, broth dilution",ATCC14243,48 h,MFC,256 µg/mL
CC1=C(Cn2cc(CO)nn2)C(=O)c2ccccc2C1=O,Schistosoma mansoni,parasite growth,,"72 h, larva",IC50,1.05 µM
O=C(Nc1cccc(Br)c1)c1ccc(COC(Cn2ccnc2)c2ccc(Cl)cc2Cl)cc1 (centres unmarked),Pichia kudriavzevii,"microbial growth, broth dilution",,,MIC80,0.06 µg/mL
CC1=C(Cc2cn(CCO)nn2)C(=O)c2ccccc2C1=O,Schistosoma mansoni,parasite growth,,"72 h, larva",IC50,1.44 µM
COc1ccc(NC(=O)c2ccc(COC(Cn3ccnc3)c3ccc(Cl)cc3Cl)cc2)cc1 (centres unmarked),Pichia kudriavzevii,"microbial growth, broth dilution",,,MIC80,0.125 µg/mL
C#CCOC(=O)ON=C1C=CC(=C(C#N)c2ccccc2)C=C1,Pichia kudriavzevii,"microbial killing, broth dilution",ATCC14243,48 h,MFC,32 µg/mL
O=C(Nc1ccc(Br)cc1)c1ccc(COC(Cn2ccnc2)c2ccc(Cl)cc2Cl)cc1 (centres unmarked),Pichia kudriavzevii,"microbial growth, broth dilution",,,MIC80,0.06 µg/mL
C[C@@H]1[C@H](O)[C@@H](C)/C=C/C=C/C=C/C=C/C=C/C=C/C=C/[C@H](O[C@@H]2O[C@H](C)[C@@H](O)[C@H](N)[C@@H]2O)C[C@@H]2O[C@](O)(C[C@@H](O)C[C@@H](O)[C@H](O)CC[C@@H](O)C[C@@H](O)CC(=O)O[C@H]1C)C[C@H](O)[C@H]2C(=O)O,Pichia kudriavzevii,"microbial growth, broth dilution",ATCC14243,48 h,MIC,2 µg/mL
CC1=C(Cn2cc(COC3COC3)nn2)C(=O)c2ccccc2C1=O,Schistosoma mansoni,parasite growth,,"72 h, larva",IC50,1.08 µM
O=C(Nc1cccc(F)c1)c1ccc(COC(Cn2ccnc2)c2ccc(Cl)cc2Cl)cc1 (centres unmarked),Pichia kudriavzevii,"microbial growth, broth dilution",,,MIC80,0.25 µg/mL
CC1=C(Cc2cn(CCN3CCN(C(=O)OC(C)(C)C)CC3)nn2)C(=O)c2ccccc2C1=O,Schistosoma mansoni,parasite growth,,"72 h, larva",IC50,1.89 µM
O=C(Nc1ccc2cccnc2c1)c1ccc(COC(Cn2ccnc2)c2ccc(Cl)cc2Cl)cc1 (centres unmarked),Pichia kudriavzevii,"microbial growth, broth dilution",,,MIC80,8 µg/mL
